{
  "source": "ChEMBL document CHEMBL2150950",
  "about": "“Effect of 4-aryl-2-methyl-5-nitro-1,4-dihydropyridine-3-carboxylates on the guinea pig papillary muscle and isolated human vena saphena magna that is used for coronary artery bypass grafting” (2011)",
  "key": {"[1]": {"experiment": "(§1) Ionotropic effect in guinea pig ventricle papillary muscles assessed as lengthening of 25% repolarized cardiac action potential duration time at 10^-4 M by microelectrode technique relative to untreated control (reference value: 120 to 131 APD25 ms) in presence of 1 x 10^-6 M IKr channel blocker Sotalol", "type": "functional, Cavia porcellus"}, "[2]": {"experiment": "Ionotropic effect in guinea pig right ventricle papillary muscles assessed as contraction force at 10^-6 M by force transduction assay relative to untreated control (reference value: 100%) in presence of 3.1 x 10^-6 M inward rectifier current blocker BaCl2", "type": "functional, Cavia porcellus, Heart right ventricle"}, "[3]": {"experiment": "as §1, with “10%” for “25%”, “10^-5” for “10^-4”, “52” for “120”, “54 APD10” for “131 APD25”", "type": "functional, Cavia porcellus"}, "[4]": {"experiment": "(§2) Ionotropic effect in guinea pig ventricle papillary muscles assessed as lengthening of 50% repolarized cardiac action potential duration time at 10^-7 M by microelectrode technique relative to untreated control (reference value: 180 to 192 APD50 ms) in presence of 2 x 10^-5 M KATP channel blocker glibenclamide", "type": "functional, Cavia porcellus"}, "[5]": {"experiment": "as §2, with “10^-5” for “10^-7”", "type": "functional, Cavia porcellus"}, "[6]": {"experiment": "(§3) Ionotropic effect in guinea pig ventricle papillary muscles assessed as lengthening of 90% repolarized cardiac action potential duration time at 10^-7 M by microelectrode technique relative to untreated control (reference value: 209 to 222 APD50 ms) in presence of 3.1 x 10^-6 M inward rectifier current blocker BaCl2", "type": "functional, Cavia porcellus"}, "[7]": {"experiment": "Ionotropic effect in guinea pig right ventricle papillary muscles assessed as contraction force at 10^-4 M by force transduction assay relative to untreated control (reference value: 100%) in presence of 3.1 x 10^-6 M inward rectifier current blocker BaCl2", "type": "functional, Cavia porcellus, Heart right ventricle"}, "[8]": {"experiment": "as §2, with “10%” for “50%”, “52” for “180”, “54 APD10” for “192 APD50”", "type": "functional, Cavia porcellus"}, "[9]": {"experiment": "as §2, with “10%” for “50%”, “10^-6” for “10^-7”, “52” for “180”, “54 APD10” for “192 APD50”", "type": "functional, Cavia porcellus"}, "[10]": {"experiment": "Ionotropic effect in guinea pig ventricle papillary muscles assessed as lengthening of 90% repolarized cardiac action potential duration time at 10^-5 M by microelectrode technique relative to untreated control (reference value: 132 to 176 APD50 ms)", "type": "functional, Cavia porcellus, Papillary muscle"}, "[11]": {"experiment": "as §3, with “50%” for “90%”, “10^-6” for “10^-7”, “180” for “209”, “192” for “222”", "type": "functional, Cavia porcellus"}, "[12]": {"experiment": "Ionotropic effect in guinea pig right ventricle papillary muscles assessed as contraction force at 10^-6 M by force transduction assay relative to untreated control (reference value: 100%) in presence of 2 x 10^-5 M KATP channel blocker glibenclamide", "type": "functional, Cavia porcellus, Heart right ventricle"}, "[13]": {"experiment": "as §1, with “10^-5” for “10^-4”", "type": "functional, Cavia porcellus"}, "[14]": {"experiment": "Ionotropic effect in guinea pig right ventricle papillary muscles assessed as contraction force at 10^-5 M by force transduction assay relative to untreated control (reference value: 100%) in presence of 1 x 10^-6 M IKr channel blocker Sotalol", "type": "functional, Cavia porcellus, Heart right ventricle"}, "[15]": {"experiment": "as §3, with “10%” for “90%”, “10^-6” for “10^-7”, “52” for “209”, “54 APD10” for “222 APD50”", "type": "functional, Cavia porcellus"}, "[16]": {"experiment": "as §3, with “50%” for “90%”, “10^-5” for “10^-7”, “180” for “209”, “192” for “222”", "type": "functional, Cavia porcellus"}, "[17]": {"experiment": "Ionotropic effect in guinea pig ventricle papillary muscles assessed as lengthening of 50% repolarized cardiac action potential duration time at 10^-4 M by microelectrode technique relative to untreated control (reference value: 132 to 176 APD50 ms)", "type": "functional, Cavia porcellus, Papillary muscle"}, "[18]": {"experiment": "Ionotropic effect in guinea pig right ventricle papillary muscles assessed as contraction force at 10^-4 M by force transduction assay relative to untreated control (reference value: 100%)", "type": "functional, Cavia porcellus, Papillary muscle"}, "[19]": {"experiment": "Ionotropic effect in guinea pig right ventricle papillary muscles assessed as contraction force at 10^-7 M by force transduction assay relative to untreated control (reference value: 100%) in presence of 1 x 10^-6 M IKr channel blocker Sotalol", "type": "functional, Cavia porcellus, Heart right ventricle"}, "[20]": {"experiment": "as §1, with “10%” for “25%”, “52” for “120”, “54 APD10” for “131 APD25”", "type": "functional, Cavia porcellus"}, "[21]": {"experiment": "Ionotropic effect in guinea pig ventricle papillary muscles assessed as lengthening of 10% repolarized cardiac action potential duration time at 10^-5 M by microelectrode technique relative to untreated control (reference value: 37 to 47 […] ms)", "type": "functional, Cavia porcellus, Papillary muscle"}, "[22]": {"experiment": "Ionotropic effect in guinea pig ventricle papillary muscles assessed as lengthening of 10% repolarized cardiac action potential duration time at 10^-7 M by microelectrode technique relative to untreated control (reference value: 37 to 47 APD10 ms)", "type": "functional, Cavia porcellus, Papillary muscle"}, "[23]": {"experiment": "as §1, with “at 10^-5” for “at 10^-4”, “of 2” for “of 1”, “x 10^-5” for “x 10^-6”, “M KATP” for “M IKr”, “blocker glibenclamide” for “blocker Sotalol”", "type": "functional, Cavia porcellus"}, "[24]": {"experiment": "as §1, with “at 10^-6” for “at 10^-4”, “of 2” for “of 1”, “x 10^-5” for “x 10^-6”, “M KATP” for “M IKr”, “blocker glibenclamide” for “blocker Sotalol”", "type": "functional, Cavia porcellus"}, "[25]": {"experiment": "as §2, with “10^-6” for “10^-7”", "type": "functional, Cavia porcellus"}, "[26]": {"experiment": "as §1, with “90%” for “25%”, “209” for “120”, “222 APD50” for “131 APD25”", "type": "functional, Cavia porcellus"}, "[27]": {"experiment": "as §3, with “50%” for “90%”, “180” for “209”, “192” for “222”", "type": "functional, Cavia porcellus"}, "[28]": {"experiment": "Ionotropic effect in guinea pig right ventricle papillary muscles assessed as contraction force at 10^-5 M by force transduction assay relative to untreated control (reference value: 100%) in presence of 2 x 10^-5 M KATP channel blocker glibenclamide", "type": "functional, Cavia porcellus, Heart right ventricle"}, "[29]": {"experiment": "Ionotropic effect in guinea pig right ventricle papillary muscles assessed as contraction force at 10^-4 M by force transduction assay relative to untreated control (reference value: 100%) in presence of 1 x 10^-6 M IKr channel blocker Sotalol", "type": "functional, Cavia porcellus, Heart right ventricle"}, "[30]": {"experiment": "Vasodilatory activity in human vena saphena magna assessed as relaxation of phenylephrine-induced smooth muscle contraction at 10^-7 to 10^-4 M", "type": "functional", "summary_of_the_method": "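Saphenous vein rings came from 37 CABG patients. They were bathed in Tyrode's solution (mM: NaCl 137, KCl 5.4, CaCl2 1.8, MgCl2 0.9, Tris HCl 10, glucose 5; pH 7.4), equilibrated 45–60 min and washed every 15 min. Rings were precontracted with 10^-4 M phenylephrine, then given cumulative test agent at 10^-7 to 10^-4 M. Isometric relaxation was recorded, as means ± SE.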"}},
  "note": "Active and inactive are the calls of the source. No cut-off for these calls is given here.",
  "data": [
    {"smiles": "CCCOCCOC(=O)C1=C(C)NC=C([N+](=O)[O-])C1c1ccccc1OC(F)F", "note": "(stereo not given)", "values": [
      {"measurement": "Time", "setting": "[1]", "result": 142, "unit": "ms"},
      {"measurement": "Activity", "setting": "[2]", "result": 118, "unit": "%"},
      {"measurement": "Time", "setting": "[3]", "result": 54.6, "unit": "ms"},
      {"measurement": "Time", "setting": "[4]", "result": 209, "unit": "ms"},
      {"measurement": "Time", "setting": "[5]", "result": 235, "unit": "ms"},
      {"measurement": "Time", "setting": "[6]", "result": 237, "unit": "ms"},
      {"measurement": "Activity", "setting": "[7]", "result": 204.5, "unit": "%"},
      {"measurement": "Time", "setting": "[8]", "result": 59.5, "unit": "ms"},
      {"measurement": "Time", "setting": "[9]", "result": 59.6, "unit": "ms"},
      {"measurement": "Time", "setting": "[10]", "result": 238.5, "unit": "ms"},
      {"measurement": "Time", "setting": "[11]", "result": 224, "unit": "ms"},
      {"measurement": "Activity", "setting": "[12]", "result": 120, "unit": "%"},
      {"measurement": "Time", "setting": "[13]", "result": 133.6, "unit": "ms"},
      {"measurement": "Activity", "setting": "[14]", "result": 100.2, "unit": "%"},
      {"measurement": "Time", "setting": "[15]", "result": 60.9, "unit": "ms"},
      {"measurement": "Time", "setting": "[16]", "result": 231, "unit": "ms"},
      {"measurement": "Time", "setting": "[17]", "result": 222, "unit": "ms"},
      {"measurement": "Activity", "setting": "[18]", "result": 190.8, "unit": "%"},
      {"measurement": "Activity", "setting": "[19]", "result": 85, "unit": "%"},
      {"measurement": "Time", "setting": "[20]", "result": 55.7, "unit": "ms"},
      {"measurement": "Time", "setting": "[21]", "result": 46, "unit": "ms"},
      {"measurement": "Time", "setting": "[22]", "result": 40, "unit": "ms"},
      {"measurement": "Time", "setting": "[23]", "result": 155, "unit": "ms"},
      {"measurement": "Time", "setting": "[24]", "result": 148, "unit": "ms"},
      {"measurement": "Time", "setting": "[25]", "result": 219, "unit": "ms"},
      {"measurement": "Time", "setting": "[26]", "result": 250.8, "unit": "ms"},
      {"measurement": "Time", "setting": "[27]", "result": 210, "unit": "ms"},
      {"measurement": "Activity", "setting": "[28]", "result": 163, "unit": "%"},
      {"measurement": "Activity", "setting": "[29]", "result": 154.8, "unit": "%"},
      {"measurement": "Activity", "setting": "[30]", "result": "Active"}
    ]}
  ]
}
